Only some compounds are listed: those with a hit (about 1.4% of all), similar ones and a draw of the others.
PG9 Ab binder = binds the HIV-1 gp120 antibody PG9; TR-FRET gp120-PG9 antibody binding; inhibition, % at 6.7 µM; actives 0.43% (n = 360,000); in the data active = inhibition above about 8.5%
NR2E3 ag-1 = activates human NR2E3 receptor; CHO-S Gal4-NCOR/VP16-NR2E3 two-hybrid, luciferase; actives 0.35% (n = 360,000); inhibition of corepressor binding, % at 3.98 µM;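 active = inhibition above the mean of all tested compounds plus 3 SD, cut at about 70% in these data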;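 note: 0% = DMSO with NR2E3 transfected cells and 100% = cells lacking NR2E3 construct; higher means lower luciferase signal from less NR2E3 corepressor binding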
Target sequence (Q9Y5X4 whole entry, looked up, the tested form may be a part): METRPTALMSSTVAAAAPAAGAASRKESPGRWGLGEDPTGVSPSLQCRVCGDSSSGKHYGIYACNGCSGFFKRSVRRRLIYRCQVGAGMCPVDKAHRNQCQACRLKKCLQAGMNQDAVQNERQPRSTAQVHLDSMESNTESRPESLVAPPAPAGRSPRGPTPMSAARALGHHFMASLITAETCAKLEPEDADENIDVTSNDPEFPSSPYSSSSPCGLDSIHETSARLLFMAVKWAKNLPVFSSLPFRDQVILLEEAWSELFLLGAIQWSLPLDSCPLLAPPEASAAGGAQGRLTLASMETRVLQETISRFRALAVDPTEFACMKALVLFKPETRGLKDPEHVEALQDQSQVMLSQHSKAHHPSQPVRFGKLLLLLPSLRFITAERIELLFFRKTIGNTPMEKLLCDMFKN
Rev-erbA mod = modulators of human Rev-erb alpha DNA binding | P20393 | AID 1259318 | activity, % at 10 µM | actives 0.79% (n = 370,000) | Rev-erbα–FITC-DNA binding, fluorescence polarization, 90 min;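 active = activity above about 14%, limit read from the data; passing the limit was not always enough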;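 note: 0% = DMSO wells with 35 nM protein and 100% = DMSO wells with 750 nM protein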
NR2E3 ag-2 = agonists of human nuclear receptor NR2E3; Q9Y5X4; GST-NR2E3/biotin-RetCOR TR-FRET, 1536-well; inhibition of corepressor binding, % at 4.78 µM; actives 0.12% (n = 320,000); AID 2300;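 active = percent inhibition above the cutoff of mean plus 3 SD of all tested compounds, set per screening campaign, cut at about 20% in these data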;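 note: 0% = DMSO wells and 100% = biotin wells as full block of FRET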
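System: GST-NR2E3 and biotin-RetCOR proteins; probe or stimulus: 7 nM biotin-RetCOR; doses: compound at 4.8 µM, single dose; schedule: Compound–protein incubation for 5 h at 4 °C; detection: time-resolved FRET; read-out: percent inhibition; controls: biotin wells as high control, 0.6% DMSO wells as low control; format: 1536-well plates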
PG9 bind confirm = PG9 antibody binding, confirmed; shares compounds with PG9 Ab binder; TR-FRET PG9 antibody binding, biochemical; inhibition, % at 6.7 µM; actives 90% (n = 1,500); in the data active = inhibition above about 9%
PGV04 Ab binding = counter-screen for PG9 binders: binding control antibody PGV04; shares compounds with PG9 Ab binder; TR-FRET PGV04 antibody-gp120 binding, biochemical; inhibition, % at 6.7 µM; actives 95% (n = 1,500); AID 651604; in the data active = inhibition above about 9.5%
PG9 bind DR = PG9 antibody binding, dose response; shares compounds with PG9 Ab binder; TR-FRET PG9 antibody-gp120 binding inhibition; IC50, µM; 95 tested, under 10 active; AID 651848; in the data active = IC50 below about 10 µM
PGV04 DR counter = binds control antibody PGV04 in PG9 counter-screen; shares compounds with PG9 Ab binder; TR-FRET binding to control antibody PGV04; IC50, µM; actives 20% (n = 95); AID 651937
PG126 binding DR = binds control antibody PG126 in PG9 counter-screen; TR-FRET binding to antibody PG126, counterscreen; shares compounds with PG9 Ab binder; actives 20% (n = 95); IC50, µM
* hit, by the source's call; i = inactive; x = no result given. Cut-off read from the data, not from the text of the source, unless noted: active = IC50 below about 9 µM; inactive = the rest.

SMILES | PG9 Ab binder | NR2E3 ag-1 | Rev-erbA mod | NR2E3 ag-2 | PG9 bind confirm | PGV04 Ab binding | others
Nc1c(C(=O)NCc2ccccc2)sc2nc(N3CCOCC3)c3c(c12)CCCC3 | 10.3* | 4.9 | 7.1 | 11.5 | 8.6* | 15.6*
O=C(O)c1c2c(nc3ccccc13)-c1ccccc1CC2 | -0.5 | -43.6 | 0.8 | 4.7 | x | x
O=C(O)c1cnn(-c2nc(-c3ccc(Br)cc3)cs2)c1C(F)(F)F | 9.6* | -136.9 | 3.0 | 8.5 | 13.3* | 22.9*
CCC(=O)c1ccc(OCC(=O)c2ccc3c(c2)NC(=O)CO3)cc1 | 15.7* | -11.3 | 15.2 | -1.3 | 37.8* | 37.7* | PG9 bind DR=>67.1;PGV04 DR counter=i;PG126 binding DR=i
CC(=O)Nc1cccc(NC(=O)c2c(-c3ccccc3Cl)noc2C)c1 | -0.4 | -9.7 | 0.8 | -0.8 | x | x
COC(=O)c1ccccc1NC(=O)c1cccc(NC(=O)CSCc2ccccc2)c1C | 32.6* | 23.8 | 15.0 | 4.5 | 27.8* | 42.6*
CSc1ccccc1-c1n[nH]c(=S)o1 | 35.1* | -2.8 | -2.9 | x | 39.6* | 51.7*
COc1ccc(CNC(=O)CN(C(=O)c2cc3sccc3n2C)C2CCCC2)cc1 | 12.6* | -18.7 | 3.3 | -0.5 | 11.4* | 14.2*
Cc1cc(C)cc(NC(=O)C2CCN(S(=O)(=O)c3ccc4[nH]c(=O)ccc4c3)CC2)c1 | 13.2* | -17.6 | 5.9 | 0.7 | 15.6* | 29.7*
CN(C)S(=O)(=O)N1CCC(Oc2ccc(C(=O)NC3Cc4ccccc4C3)cc2)CC1 | -0.1 | -32.5 | 0.8 | 0.7 | x | x
CNC(=O)C1C2C=CC3(O2)C1C(=O)N(CCOC)C3C(=O)NCc1ccc(OC)cc1 (centres undefined) | 0.3 | -16.5 | -0.4 | 5.9 | x | x
COc1ccc(OC)c(S(=O)(=O)Nc2ccc3c(c2)N(C(C)=O)CCC3)c1 | -0.9 | 7.9 | 4.0 | -4.9 | x | x
CCn1c(=O)c(=O)[nH]c2cc(C(=O)N(C)Cc3ccc(OC)c(F)c3)ccc21 | -1.3 | -31.1 | -4.6 | 1.4 | x | x
CSc1nc2sc3c(c2c(=S)[nH]1)CC(C)(C)OC3 | 12.3* | -7.5 | -1.5 | x | 44.0* | 73.2*
CC1(C)Cc2nc3sc4c(SCC(=O)NCc5ccccc5)ncnc4c3cc2CO1 | 48.4* | -150.6 | -2.8 | 10.5 | 86.2* | 87.9*
CCOC(=O)N1CCN(C(=O)c2cc(COc3ccc(OC)cc3Cl)on2)CC1 | -1.4 | -64.1 | -5.5 | 0.3 | x | x
O=C(Cn1cnc2c(NCc3ccccc3)ncnc21)NCc1ccc2[nH]ccc2c1 | 33.3* | -8.4 | 4.4 | x | 15.7* | 28.9*
CN(C)c1ccccc1-c1csc(N2CCC(C(N)=O)CC2)n1 | -3.2 | -161.6 | 1.9 | x | x | x
CN1C(=O)c2cc(NC(=O)Nc3ccccc3)ccc2OC[C@H]2O[C@@H](CC(=O)NCc3ccc(-c4ccccc4)cc3)CC[C@@H]21 | x | x | 21.1 | x | x | x
O=C(Cn1cnc2c(OCc3ccccc3)ncnc21)NCc1ccc2[nH]ccc2c1 | -0.8 | -12.8 | -0.3 | x | x | x
COc1ccc(C(=O)COC(=O)c2ccc(-n3cnnn3)cc2)c(OC)c1 | 24.3* | 8.1 | 13.9 | 5.9 | 35.5* | 44.2*
Cc1c(C)c2ccc(OCC(=O)NC3CCN(Cc4ccccc4)CC3)c(C)c2oc1=O | 0.1 | -8.4 | 5.8 | -1.2 | x | x
O=C1CC2CC1C(C(=O)O)C2C(=O)O (centres undefined) | -0.4 | -15.3 | -8.0 | x | x | x
O=C(Nc1c(-c2ccc(F)c(F)c2)nc2ncccn12)C1CC1 | x | x | 0.9 | x | x | x
CCOC(=O)CNC(=O)COc1coc(CN2CCN(c3ccccc3F)CC2)cc1=O | 0.3 | -14.0 | 3.4 | 0.0 | x | x
SMILES | PG9 Ab binder | NR2E3 ag-1 | Rev-erbA mod | NR2E3 ag-2 | PG9 bind confirm | PGV04 Ab binding | others
CC1(C(=O)NS(=O)(=O)c2cccs2)CCN1C(=O)c1cccc(F)c1 (centres undefined) | 0.5 | 15.0 | 2.5 | x | x | x
COc1ccc(NC(=O)CCn2c(=S)[nH]c3ccccc3c2=O)cc1 | 22.1* | 7.2 | 1.8 | 1.0 | 22.2* | 26.7*
CC(C)c1ccc(OCC(=O)NC2=NCCS2)cc1 | 2.0 | -15.6 | 0.4 | 4.2 | x | x
Cc1c(C)c2ccc(OCC(=O)Nc3cccnc3)c(C)c2oc1=O | -0.8 | -27.1 | 1.9 | -4.8 | x | x
O=C(Nc1ncc(Cc2ccc(SC(F)F)cc2)s1)c1ccc(OC(F)F)cc1 | 21.7* | 10.2 | 14.1 | -0.1 | 12.0* | 18.1*
CS(=O)(=O)c1ccc2nc(NC(=O)Nc3ccccc3F)sc2c1 | 33.4* | -184.7 | 23.0 | 3.1 | 27.3* | 45.9*
CCCCC(=O)Nc1ccc(C(=O)Nc2ccc(S(=O)(=O)N3CCCC3)cc2)cc1 | 18.0* | 14.9 | 9.0 | 5.5 | 19.0* | 38.1*
O=C(CCN1C(=O)/C(=C/c2ccccc2F)SC1=S)NCCCN1CCOCC1 | -2.6 | 11.1 | 8.5 | -0.4 | x | x
CN1/C(=C/C(=O)c2ccc(Cl)cc2)Sc2cc3c(cc21)OCO3 | -27.1 | -89.1 | -31.3 | -1.4 | x | x
COc1ccc(C2NC(=O)NC(C)=C2C(=O)OC2CCCCC2)cc1 (centres undefined) | 0.9 | -23.8 | -2.4 | x | x | x
COC(=O)N/N=C/c1cn(CCCOc2ccccc2)c2ccccc12 | -1.1 | -75.6 | -3.1 | 4.0 | x | x
C[C@H](CO)N1C[C@H](C)[C@@H](CN(C)C(=O)Nc2ccnc(N3CCOCC3)c2)OCc2cnnn2CCCC1=O | 0.0 | -38.6 | 1.8 | x | x | x
CN(C[C@H](Cc1ccccc1)N(C[C@H](CC1CCCCC1)N(CCc1ccccc1)N=O)N=O)N=O | -0.5 | -14.2 | -2.2 | 3.0 | x | x
COc1ccc(C(=O)/C=C2/Sc3cc4c(cc3N2C)OCO4)cc1 | 40.5* | 12.2 | 1.1 | -31.3 | 56.3* | 49.1* | PG9 bind DR=>67;PGV04 DR counter=2.42*;PG126 binding DR=2.45*
CC(=O)c1cn(CC(=O)Nc2ccc(C)cc2)c2ccccc12 | 16.6* | 20.4 | 12.5 | 2.8 | 24.0* | 31.8*
C=CCc1ccc(OCC(O)CN2CCN(Cc3ccc(Cl)cc3)CC2)c(OC)c1 (centres undefined) | 0.0 | 0.5 | 3.8 | -3.9 | x | x
O=C(/C=C/Nc1ccccc1)C(F)(F)F | 9.3* | -7.2 | 3.1 | -0.5 | 4.0 | 7.1
COc1ccc(Br)cc1C(=O)Nc1ccc(C(=O)NCC(C)C)cc1 | 1.4 | -9.2 | -2.5 | 3.4 | x | x
NC(=O)c1ccc(NC(=O)CNC(=O)c2sc3ccccc3c2Cl)cc1 | 18.4* | 22.3 | 7.6 | -90.9 | 22.0* | 27.9*

Source: PubChem BioAssay (several laboratories)
